Experimental data reported in ChEMBL document CHEMBL4196161, “Lead Optimization of 5-Aryl Benzimidazolone- and Oxindole-Based AMPA Receptor Modulators Selective for TARP γ-8” (ACS Med Chem Lett, 2018).
In brackets after ≈: the same amount, converted by molar mass.

How the values were obtained:
Rattus norvegicus [1] = assay: Ex vivo receptor occupancy at GluA/TARPgamma8 in po dosed Sprague-Dawley rat assessed as reduction in [3H]JNJ-56022486 receptor labeling in hippocampus measured within 10 mins by autoradiography; format: functional
Rattus norvegicus [2] = assay: Hepatotoxicity in Sprague-Dawley rat assessed as necrosis at 20 to 60 mg/kg, po measured after 14 days by histological analysis; format: toxicity, organism-based; settings: in vivo, 336 h
How it was run: (§1)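 Repeat-dose toleration study in rats over 14 days at 20 and 60 mg/kg/day; CNS observations recorded and liver assessed by histological analysis.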

[3] = Volume of distribution at steady state in Sprague-Dawley rat at 1 mg/kg, iv or 5 mg/kg, po administered as single dose by LC-MS/MS analysis; format: ADME, organism-based; settings: in vivo, read-out: Vdss
How it was run: (§2)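 Single 1 mg/kg i.v. dose as a solution to Sprague–Dawley rats (n = 3/group); vehicle 20% HP-β-CD in one study series, 1:1 PEG400/H2O in the other; plasma PK parameters derived.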

[4] = Ratio of unbound brain to plasma concentration in Sprague-Dawley rat at 1 mg/kg, iv or 5 mg/kg, po administered as single dose by LC-MS/MS analysis; format: ADME, organism-based; settings: brain and plasma, read-out: K(p,uu,brain)
[5] = Thermodynamic solubility of the compound in fasted state simulated intestinal fluid at pH 6.5 incubated under stirred condition for 3 days; settings: read-out: Therm_solubility
[6] = Apparent permeability across apical to basolateral side in MDCK-MDR1 cells at 5 uM measured after 60 mins by LC-MS/MS analysis; format: ADME, cell-based, Canis lupus familiaris; settings: dog
How it was run: (§3)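 Bidirectional apparent permeability measured in Madin–Darby canine kidney cells transfected with the MDR1 (P-gp) gene; Papp reported in ×10–6 cm/s.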

Rattus norvegicus [7] = assay: Ex vivo receptor occupancy at GluA/TARPgamma8 in po dosed Sprague-Dawley rat assessed as brain concentration causing 50% reduction in [3H]JNJ-56022486 receptor labeling in hippocampus at Tmax by autoradiography; format: functional, organism-based
How it was run: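 Oral dose–response in Sprague–Dawley rats, n = 3/dose (8 doses in one study; vehicle 0.5% HPMC or 20% HP-β-CD); hippocampal occupancy measured at Tmax by ex vivo autoradiography using [3H]-12; EC50 expressed against plasma (ng/mL) or brain (ng/g) exposure, ED50 against dose.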

[8] = Clearance in Sprague-Dawley rat at 1 mg/kg, iv administered as single dose by LC-MS/MS analysis; format: ADME, organism-based; settings: in vivo; how it was run: as §2
[9] = Half life in Sprague-Dawley rat at 1 mg/kg, iv administered as single dose by LC-MS/MS analysis; format: ADME, organism-based; settings: in vivo; how it was run: as §2
[10] = Protein binding in human plasma assessed as unbound fraction at 1 uM measured after 6 hrs by equilibrium dialysis method; format: ADME, cell-free
How it was run: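 Human or rat plasma protein binding at 1 μM compound, expressed as fraction unbound (fub).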

[11] = Cmax in Sprague-Dawley rat at 5 mg/kg, po administered as single dose by LC-MS/MS analysis; format: ADME, organism-based; design: dose 5 mg/kg, route oral; settings: in vivo
How it was run: (§4)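 Sprague–Dawley rats (n = 3/group) given compound as a solution in 20% HP-β-CD, 1 mg/kg i.v. and 5 mg/kg p.o.; plasma pharmacokinetics derived from these arms.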

Rattus norvegicus [12] = assay: Toxicity in po dosed Sprague-Dawley rat assessed as effect on central nervous system functions measured after 14 days; format: organism-based; settings: in vivo, 336 h; how it was run: as §1
Rattus norvegicus [13] = assay: Ex vivo receptor occupancy at GluA/TARPgamma8 Sprague-Dawley rat assessed as plasma concentration causing 50% reduction in [3H]JNJ-56022486 receptor labeling in hippocampus po measured after 10 mins by autoradiography
[14] = Oral bioavailability in Sprague-Dawley rat at 5 mg/kg administered as single dose by LC-MS/MS analysis; format: ADME, organism-based; settings: in vivo; how it was run: as §4
[15] = Apparent permeability across basolateral to apical side in MDCK-MDR1 cells at 5 uM measured after 60 mins by LC-MS/MS analysis; format: ADME, cell-based, Canis lupus familiaris; settings: dog; how it was run: as §3
[16] = Thermodynamic solubility of the compound in simulated gastric fluid at pH 1.6 incubated under stirred condition for 3 days; format: physicochemical; settings: read-out: Therm_solubility
How it was run: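 Thermodynamic solubility (μM) determined in simulated gastric fluid at pH 1.6 and in fasted state simulated intestinal fluid at pH 6.5.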

O=c1[nH]c2ccc(-c3c(Cl)cccc3OC(F)(F)F)cc2[nH]1
ED50 (Rattus norvegicus [1]): 0.5 mg/kg
Activity (Rattus norvegicus [2]): Toxic
Vd [3]: 3.3 L/kg
Kp uu [4]: 0.6
solubility thermodynamic at 72 h [5]: 74 µM (≈ 24.3 µg/mL)
Papp A→B at 1 h, 5 µM [6]: 22 ×10⁻⁶ cm/s
EC50 (Rattus norvegicus [7]): 545 ng/g
clearance [8]: 6.9 mL/min/kg
half-life [9]: 5.8 h
fraction unbound at 6 h, 1 µM [10]: 0.3
Cmax [11]: 1030 ng/mL
Activity (Rattus norvegicus [12]): Non-Toxic
EC50 (Rattus norvegicus [13]): 0.145 µg/mL (≈ 0.441 µM)
bioavailability [14]: 133%
Papp B→A at 1 h, 5 µM [15]: 24 ×10⁻⁶ cm/s
solubility thermodynamic at 72 h [16]: < 4 µM
